Columns and labels:
[1] = Growth inhibition of human COLO205 cells after 48 hrs; assay type: functional; conditions: COLO 205, 48 h
Outline: (§1)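 NCI-60 human tumour cell line panel screen run at the US National Cancer Institute under its standard cytotoxicity protocol. It covers leukaemia, NSCLC, colon, CNS, melanoma, ovarian, renal, prostate and breast lines. An initial single-dose test was followed by five-dose testing with 48 h compound exposure.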

KM12 = test: Growth inhibition of human KM12 cells after 48 hrs; assay type: functional; conditions: KM12, 48 h; outline: as §1
[2] = Cytotoxicity against human fibroblasts assessed as cell viability after 24 hrs incubation by MTT assay; assay type: cell-based; conditions: Fibroblast
Outline: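 Cell lines came from DSMZ; primary human fibroblasts served as non-cancer controls. Cells were grown in medium with 10% FCS, seeded at 50,000 cells/ml, and grown 2 days at 37 °C, 10% CO2. Serial dilutions were then added for 24 h. MTT (final 0.5 mg/ml) was added for 2 h. Formazan was pelleted, PBS-washed, dissolved in isopropanol/0.4% HCl and read at 590 nm. Two parallel experiments were run. IC50 was taken as the concentration giving 50% of untreated-control absorbance.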

[3] = Growth inhibition of human MOLT4 cells after 48 hrs; assay type: functional; conditions: MOLT-4, 48 h; outline: as §1
[4] = Growth inhibition of human PC3 cells after 48 hrs; assay type: functional; conditions: PC-3, 48 h; outline: as §1
[5] = Growth inhibition of human UACC257 cells after 48 hrs; assay type: functional; conditions: UACC-257, 48 h
Outline: (§2)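 Run by the NCI 58-cell-line screen under its standard cytotoxicity protocol. Compounds were first tested at a single dose, then at five doses. Cells were exposed to compound for 48 h.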

HL-60(TB) = test: Growth inhibition of human HL-60(TB) cells after 48 hrs; assay type: functional; conditions: HL-60, 48 h; outline: as §1
MDA-MB-231 = test: Growth inhibition of human MDA-MB-231 cells after 48 hrs; assay type: functional; conditions: MDA-MB-231, 48 h; outline: as §1
A498 = test: Growth inhibition of human A498 cells after 48 hrs; assay type: functional; conditions: A498, 48 h; outline: as §1
Mycolicibacterium phlei = test: Antimicrobial activity against Mycobacterium phlei assessed as inhibition at 20 ug/6 mm disk after 1 to 2 days by agar diffusion assay; assay type: functional
Outline: (§3)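 Standard agar diffusion: 6-mm paper disks loaded with 20 µg of compound were placed on inoculated plates. Inhibition-zone diameter (mm) was read after 1 and 2 days of growth.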

Malme-3M = test: Growth inhibition of human MALME-3M cells after 48 hrs; assay type: functional; outline: as §1
MCF7 = test: Growth inhibition of human MCF7 cells after 48 hrs; assay type: functional; conditions: MCF7, 48 h; outline: as §1
NCI-H226 = test: Growth inhibition of human NCI-H226 cells after 48 hrs; assay type: functional; conditions: NCI-H226, 48 h; outline: as §1
ACHN = test: Growth inhibition of human ACHN cells after 48 hrs; assay type: functional; outline: as §1
SNB-19 = test: Growth inhibition of human SNB19 cells after 48 hrs; assay type: functional; conditions: SNB-19, 48 h, read-out: pLC50 (the source's name) (converted); outline: as §2
[6] = Growth inhibition of human HCT15 cells after 48 hrs; assay type: functional; conditions: HCT-15, 48 h; outline: as §1
[7] = Growth inhibition of human SF295 cells after 48 hrs; assay type: functional; conditions: SF-295, 48 h, read-out: pLC50 (the source's name) (converted); outline: as §1
T47D = test: Growth inhibition of human T47D cells after 48 hrs; assay type: functional; outline: as §2
Escherichia coli = test: Antimicrobial activity against Escherichia coli tolC assessed as inhibition at 20 ug/6 mm disk after 1 to 2 days by agar diffusion assay; assay type: functional; outline: as §3
NCI-H23 = test: Growth inhibition of human NCI-H23 cells after 48 hrs; assay type: functional; conditions: NCI-H23, 48 h, read-out: pLC50 (the source's name) (converted); outline: as §1
786-0 = test: Growth inhibition of human 786-0 cells after 48 hrs; assay type: functional; conditions: 786-0, 48 h; outline: as §1
Pseudomonas aeruginosa = test: Antimicrobial activity against Pseudomonas aeruginosa assessed as inhibition at 20 ug/6 mm disk after 1 to 2 days by agar diffusion assay; assay type: functional; outline: as §3
M14 = test: Growth inhibition of human M14 cells after 48 hrs; assay type: functional; conditions: M14, 48 h; outline: as §1
SN12C = test: Growth inhibition of human SN12C cells after 48 hrs; assay type: functional; outline: as §2
[8] = Growth inhibition of human Hs 578T cells after 48 hrs; assay type: functional; outline: as §1
TK-10 = test: Growth inhibition of human TK10 cells after 48 hrs; assay type: functional; conditions: TK-10, 48 h; outline: as §2
Aspergillus niger = test: Antimicrobial activity against Aspergillus niger assessed as inhibition at 20 ug/6 mm disk after 1 to 2 days by agar diffusion assay; assay type: functional; outline: as §3
SNB-75 = test: Growth inhibition of human SNB75 cells after 48 hrs; assay type: functional; conditions: SNB-75, 48 h; outline: as §2
SK-MEL-2 = test: Growth inhibition of human SK-MEL-2 cells after 48 hrs; assay type: functional; conditions: SK-MEL-2, 48 h; outline: as §1
Micrococcus luteus = test: Antimicrobial activity against Micrococcus luteus assessed as inhibition at 20 ug/6 mm disk after 1 to 2 days by agar diffusion assay; assay type: functional; outline: as §3
[9] = Growth inhibition of human RPMI8226 cells after 48 hrs; assay type: functional; conditions: RPMI-8226, 48 h; outline: as §1
Staphylococcus aureus = test: Antimicrobial activity against Staphylococcus aureus assessed as inhibition at 20 ug/6 mm disk after 1 to 2 days by agar diffusion assay; assay type: functional; outline: as §3
[10] = read-out: pLC50 (the source's name) (converted)

COc1ccc(N(CC(=O)NCCC[Te]c2ccccc2)C(=O)CCSC2=C(C)C(=O)c3ccccc3C2=O)cc1
GI50 [1]: 1.86 µM
CC50 [1, 10]: 6.61 µM
TGI ([1]; read-out: pTGI (converted)): 3.47 µM
GI50 (KM12): 0.417 µM
CC50 (KM12; [10]): 5.13 µM
TGI (KM12; read-out: pTGI (converted)): 1.51 µM
IC50 [2]: 4 µM
GI50 [3]: 0.537 µM
CC50 [3, 10]: > 100 µM
TGI ([3]; read-out: pTGI (converted)): 3.55 µM
LC50 [4]: 14.8 µM
GI50 [5]: 2.04 µM
CC50 [5, 10]: 16.6 µM
TGI ([5]; read-out: pTGI (converted)): 5.01 µM
GI50 (HL-60(TB)): 2.88 µM
CC50 (HL-60(TB); [10]): > 100 µM
TGI (HL-60(TB); read-out: pTGI (converted)): 6.76 µM
GI50 (MDA-MB-231): 1.23 µM
LC50 (MDA-MB-231): 14.8 µM
TGI (MDA-MB-231; read-out: pTGI (converted)): 3.89 µM
GI50 (A498): 1.35 µM
TGI (A498; read-out: pTGI (converted)): 3.24 µM
diameter of the inhibition zone (DIZ) (Mycolicibacterium phlei): 15 mm
GI50 (Malme-3M): 2.24 µM
CC50 (Malme-3M; [10]): 8.32 µM
TGI (Malme-3M; read-out: pTGI (converted)): 4.37 µM
GI50 (MCF7): 0.49 µM
LC50 (concentration killing 50% of cells) (MCF7): 75.9 µM
TGI (MCF7; read-out: pTGI (converted)): 12 µM
GI50 (NCI-H226): 1.62 µM
TGI (NCI-H226; read-out: pTGI (converted)): 3.63 µM
GI50 (ACHN): 1.35 µM
LC50 (ACHN): 6.76 µM
TGI (ACHN; read-out: pTGI (converted)): 3.02 µM
CC50 (SNB-19): 56.2 µM
GI50 [6]: 0.447 µM
CC50 [6, 10]: 24.5 µM
TGI ([6]; read-out: pTGI (converted)): 2.34 µM
CC50 [7]: > 100 µM
GI50 (T47D): 1.55 µM
TGI (T47D; read-out: pTGI (converted)): 3.55 µM
diameter of the inhibition zone (DIZ) (Escherichia coli): 12 mm
CC50 (NCI-H23): 20.4 µM
GI50 (786-0): 2.09 µM
LC50 (786-0): 8.91 µM
TGI (786-0; read-out: pTGI (converted)): 4.37 µM
diameter of the inhibition zone (DIZ) (Pseudomonas aeruginosa): 0 mm
GI50 (M14): 0.759 µM
CC50 (M14; [10]): 5.25 µM
TGI (M14; read-out: pTGI (converted)): 2.14 µM
LC50 (SN12C): 23.4 µM
GI50 [8]: 1.78 µM
LC50 [8]: > 100 µM
GI50 (TK-10): 2.82 µM
LC50 (TK-10): 28.8 µM
TGI (TK-10; read-out: pTGI (converted)): 6.92 µM
diameter of the inhibition zone (DIZ) (Aspergillus niger): 0 mm
GI50 (SNB-75): 1.82 µM
CC50 (SNB-75; [10]): 45.7 µM
TGI (SNB-75; read-out: pTGI (converted)): 6.92 µM
GI50 (SK-MEL-2): 2.29 µM
CC50 (SK-MEL-2; [10]): 14.8 µM
TGI (SK-MEL-2; read-out: pTGI (converted)): 5.01 µM
diameter of the inhibition zone (DIZ) (Micrococcus luteus): 8 mm
GI50 [9]: 0.55 µM
CC50 [9, 10]: > 100 µM
TGI ([9]; read-out: pTGI (converted)): 3.09 µM
diameter of the inhibition zone (DIZ) (Staphylococcus aureus): 11 mm

From ChEMBL document CHEMBL3351600, “Sulfur, selenium and tellurium pseudopeptides: synthesis and biological evaluation” (Bioorg Med Chem, 2014)
